According to ChEMBL document CHEMBL1151761, “Radiohalogenated prostate-specific membrane antigen (PSMA)-based ureas as imaging agents for prostate cancer” (J Med Chem, 2008):

Experiments:
Assay type in all cases: ADME, organism-based
Spleen = experiment: Biodistribution in spleen of PSMA expressing human PC3 PIP and PSMA deficient human PC3 flu cells xenografted SCID mouse at 2 uCi, iv after 60 mins; details: in vivo, 1 h
Heart [1] = experiment: Biodistribution in heart of PSMA expressing human PC3 PIP and PSMA deficient human PC3 flu cells xenografted SCID mouse at 2 uCi, iv after 5 hrs; details: in vivo
[2] = Ratio of drug level in tumor to spleen of human PSMA expressing PC3 PIP and PSMA deficient human PC3 flu cells xenografted SCID mouse at 2 uCi, iv after 2 hrs; details: in vivo
Procedure, shortened: (§1)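 Male SCID mice carried subcutaneous xenografts: PSMA+ PC-3 PIP behind the left shoulder and PSMA− PC-3 flu behind the right, 1–5 × 10^6 cells in HBSS. Mice were used at 3–5 mm tumor diameter. 2 μCi was given by tail vein, and 4 mice per time point were killed by cervical dislocation. %ID/g came from a standard dilution of the dose, decay-corrected. Ratio is PIP tumor %ID/g to organ %ID/g.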

Stomach [3] = experiment: Biodistribution in stomach of PSMA expressing human PC3 PIP and PSMA deficient human PC3 flu cells xenografted SCID mouse at 2 uCi, iv after 2 hrs; details: in vivo
[4] = Biodistribution in PC3 PIP tumor of PSMA expressing human PC3 PIP and PSMA deficient human PC3 flu cells xenografted SCID mouse at 2 uCi, iv after 30 mins; details: in vivo, 0.5 h
Procedure, shortened: (§2)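 Male SCID mice carried subcutaneous PSMA+ PC-3 PIP (left shoulder) and PC-3 flu (right shoulder) xenografts, 1-5 × 10^6 cells in HBSS, and were used at 3-5 mm tumor diameter. Tail-vein injection of 2 µCi radioligand; four mice per time point, killed by cervical dislocation. %ID/g from a standard dilution of the dose, decay-corrected, mean ± SD; PIP tumor:organ ratios.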

Stomach [5] = experiment: Biodistribution in stomach of PSMA expressing human PC3 PIP and PSMA deficient human PC3 flu cells xenografted SCID mouse at 2 uCi, iv after 5 hrs; details: in vivo
[6] = Ratio of drug level in tumor to blood of human PSMA expressing PC3 PIP and PSMA deficient human PC3 flu cells xenografted SCID mouse at 2 uCi, iv after 30 mins
Procedure, shortened: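 Male SCID mice carried subcutaneous xenografts of PSMA+ PC-3 PIP cells behind the left shoulder and PSMA− PC-3 flu cells behind the right (1–5 × 10^6 cells in HBSS), used at a tumour diameter of 3–5 mm. Each mouse received 2 μCi of radioiodinated tracer via the tail vein. Tissues were harvested at each time point for %ID/g against a standard dilution of the dose, decay-corrected. Ratios are PIP tumour:organ.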

[7] = Ratio of drug level in tumor to heart of human PSMA expressing PC3 PIP and PSMA deficient human PC3 flu cells xenografted SCID mouse at 2 uCi, iv after 5 hrs; details: in vivo; procedure, shortened: as §2
[8] = Biodistribution in PC3 PIP tumor of PSMA expressing human PC3 PIP and PSMA deficient human PC3 flu cells xenografted SCID mouse at 2 uCi, iv after 2 hrs; details: in vivo
[9] = Ratio of drug level in tumor to lung of human PSMA expressing PC3 PIP and PSMA deficient human PC3 flu cells xenografted SCID mouse at 2 uCi, iv after 5 hrs; details: in vivo; procedure, shortened: as §2
[10] = Biodistribution in PC3 flu tumor of PSMA expressing human PC3 PIP and PSMA deficient human PC3 flu cells xenografted SCID mouse at 2 uCi, iv after 2 hrs; details: in vivo; procedure, shortened: as §2
[11] = Ratio of drug level in tumor to bladder of human PSMA expressing PC3 PIP and PSMA deficient human PC3 flu cells xenografted SCID mouse at 2 uCi, iv after 60 mins; details: in vivo, 1 h; procedure, shortened: as §2
[12] = Biodistribution in small intestine of PSMA expressing human PC3 PIP and PSMA deficient human PC3 flu cells xenografted SCID mouse at 2 uCi, iv after 30 mins; details: in vivo, 0.5 h; procedure, shortened: as §2
[13] = Ratio of drug level in tumor to spleen of human PSMA expressing PC3 PIP and PSMA deficient human PC3 flu cells xenografted SCID mouse at 2 uCi, iv after 30 mins; details: in vivo, 0.5 h; procedure, shortened: as §1
Blood [14] = experiment: Biodistribution in blood of PSMA expressing human PC3 PIP and PSMA deficient human PC3 flu cells xenografted SCID mouse at 2 uCi, iv after 60 mins; details: in vivo, 1 h
Urinary bladder [15] = experiment: Biodistribution in bladder of PSMA expressing human PC3 PIP and PSMA deficient human PC3 flu cells xenografted SCID mouse at 2 uCi, iv after 30 mins; details: in vivo, 0.5 h
Pancreas = experiment: Biodistribution in pancreas of PSMA expressing human PC3 PIP and PSMA deficient human PC3 flu cells xenografted SCID mouse at 2 uCi, iv after 5 hrs; details: in vivo
Heart [16] = experiment: Biodistribution in heart of PSMA expressing human PC3 PIP and PSMA deficient human PC3 flu cells xenografted SCID mouse at 2 uCi, iv after 60 mins; details: in vivo, 1 h
[17] = Biodistribution in large intestine of PSMA expressing human PC3 PIP and PSMA deficient human PC3 flu cells xenografted SCID mouse at 2 uCi, iv after 2 hrs; details: in vivo; procedure, shortened: as §2
Lung = experiment: Biodistribution in lung of PSMA expressing human PC3 PIP and PSMA deficient human PC3 flu cells xenografted SCID mouse at 2 uCi, iv after 5 hrs; details: in vivo
[18] = Ratio of drug level in tumor to lung of human PSMA expressing PC3 PIP and PSMA deficient human PC3 flu cells xenografted SCID mouse at 2 uCi, iv after 2 hrs; details: in vivo; procedure, shortened: as §2
[19] = Ratio of drug level in tumor to small intestine of human PSMA expressing PC3 PIP and PSMA deficient human PC3 flu cells xenografted SCID mouse at 2 uCi, iv after 5 hrs; details: in vivo; procedure, shortened: as §1
[20] = Biodistribution in large intestine of PSMA expressing human PC3 PIP and PSMA deficient human PC3 flu cells xenografted SCID mouse at 2 uCi, iv after 60 mins; details: in vivo, 1 h; procedure, shortened: as §2
[21] = Biodistribution in PC3 PIP tumor of PSMA expressing human PC3 PIP and PSMA deficient human PC3 flu cells xenografted SCID mouse at 2 uCi, iv after 5 hrs; details: in vivo
Urinary bladder [22] = experiment: Biodistribution in bladder of PSMA expressing human PC3 PIP and PSMA deficient human PC3 flu cells xenografted SCID mouse at 2 uCi, iv after 2 hrs; details: in vivo
Blood [23] = experiment: Biodistribution in blood of PSMA expressing human PC3 PIP and PSMA deficient human PC3 flu cells xenografted SCID mouse at 2 uCi, iv after 2 hrs; details: in vivo
Kidney = experiment: Biodistribution in kidney of PSMA expressing human PC3 PIP and PSMA deficient human PC3 flu cells xenografted SCID mouse at 2 uCi, iv after 60 mins; details: in vivo, 1 h
[24] = Ratio of drug level in tumor to heart of human PSMA expressing PC3 PIP and PSMA deficient human PC3 flu cells xenografted SCID mouse at 2 uCi, iv after 60 mins; details: in vivo, 1 h; procedure, shortened: as §2
[25] = Ratio of drug level in tumor to pancreas of human PSMA expressing PC3 PIP and PSMA deficient human PC3 flu cells xenografted SCID mouse at 2 uCi, iv after 5 hrs; details: in vivo; procedure, shortened: as §1

Structure (SMILES): O=C(O)CC[C@H](NC(=O)N[C@@H](CCCCNC(=O)c1ccc([18F])cc1)C(=O)O)C(=O)O
- Drug uptake (Spleen): 7.2 % ID/g
- Drug uptake (Heart [1]): 0.03 % ID/g
- Ratio [2]: 1
- Drug uptake (Stomach [3]): 0.3 % ID/g
- Drug uptake [4]: 8.6 % ID/g
- Drug uptake (Stomach [5]): 0.04 % ID/g
- Kp at 0.5 h [6]: 3
- Ratio [7]: 117
- Drug uptake [8]: 3.7 % ID/g
- Ratio [9]: 35
- Drug uptake [10]: 0.25 % ID/g
- Ratio [11]: 0.4
- Drug uptake [12]: 1.7 % ID/g
- Ratio [13]: 0.7
- Drug uptake (Blood [14]): 0.7 % ID/g
- Drug uptake (Urinary bladder [15]): 6.8 % ID/g
- Drug uptake (Pancreas): 0.05 % ID/g
- Drug uptake (Heart [16]): 0.2 % ID/g
- Drug uptake [17]: 0.2 % ID/g
- Drug uptake (Lung): 0.1 % ID/g
- Ratio [18]: 4
- Ratio [19]: 35
- Drug uptake [20]: 0.5 % ID/g
- Drug uptake [21]: 3.5 % ID/g
- Drug uptake (Urinary bladder [22]): 11 % ID/g
- Drug uptake (Blood [23]): 0.4 % ID/g
- Drug uptake (Kidney): 48 % ID/g
- Ratio [24]: 35
- Ratio [25]: 70
